Entries after “also recorded” stand apart in the source; their conditions may differ.
How the values were obtained:
[1] = In vitro cytotoxicity, Neutral Red assay; assay type: cell-based; conditions: human, SK-MEL malignant melanoma cells
Outline: (§1)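 Cells were kept in RPMI-1640 with 10% bovine calf serum and amikacin 60 mg/L at 37 °C, 5% CO₂. They were seeded at 25,000 cells/well and grown 24 h, then exposed 48 h to test compound diluted in serum-free medium, tested up to 25 μg/ml. Viability was read by Neutral Red, as % decrease versus vehicle. IC50 came from dose curves, in triplicate, with doxorubicin as reference.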

rat paw edema = assay: Carrageenan-induced rat paw edema assay; assay type: in vivo; conditions: for in vivo anti-inflammatory activity (in words): rat paw edema, compared to ketorolac; for Edema thickness ±SEM, 1h / Edema thickness ±SEM, 2h / Edema thickness ±SEM, 3h / Edema thickness ±SEM, 4h: rat, 30 mg/kg intraperitoneally; for Edema thickness ±SEM, 1h: 1h after induction; for Edema thickness ±SEM, 2h: 2h after induction; for Edema thickness ±SEM, 3h: 3h after induction; for Edema thickness ±SEM, 4h: 4h after induction
Outline: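 Adult albino rats of both sexes (120–150 g), pre-hydrated with 3 ml water by gavage, in groups of five. Test compound or ketorolac tromethamine was suspended in distilled water with a few drops of Tween 80 and given i.p. 1 h before 1% carrageenan s.c. into the right hind subplantar paw. Controls got saline/Tween 80.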

[2] = In vitro cytotoxicity, Neutral Red assay; assay type: cell-based; conditions: pig, LLC-PK11 pig kidney epithelial cells
Outline: as §1

[3] = In vitro cytotoxicity, Neutral Red assay; assay type: cell-based; conditions: human, KB oral epidermal carcinoma cells
Outline: (§2)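 Cells grown in RPMI-1640 with 10% bovine calf serum and amikacin (60 mg/L), 37°C, 5% CO₂, 95% humidity. Seeded at 25,000 cells/well, grown 24 h. Test samples diluted in serum-free medium, exposure 48 h. Viable cells counted by Neutral Red uptake; % viability loss against vehicle control. IC50 from dose curves, triplicate, means reported.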

[4] = In vitro cytotoxicity, Neutral Red assay; assay type: cell-based; conditions: African green monkey, Vero cells (kidney fibroblasts)
Outline: as §1

[5] = In vitro cytotoxicity, Neutral Red assay; assay type: cell-based; conditions: human, SK-OV-3 ovary carcinoma cells
Outline: as §2

| SMILES | IC50 at 48 h [1] [µg/mL] | in vivo anti-inflammatory activity (in words) (rat paw edema) | Edema thickness ±SEM, 1h (rat paw edema) | Edema thickness ±SEM, 2h (rat paw edema) | Edema thickness ±SEM, 3h (rat paw edema) | Edema thickness ±SEM, 4h (rat paw edema) | IC50 at 48 h [2] [µg/mL] | IC50 at 48 h [3] [µg/mL] | IC50 at 48 h [4] [µg/mL] | IC50 at 48 h [5] [µg/mL] |
| --- | --- | --- | --- | --- | --- | --- | --- | --- | --- | --- |
| O=c1sc2ccccc2n1CCCCCCN1CCN(CCCCCn2c(=O)sc3ccccc32)CC1 [Compound 5t, 3-(5-(4-(6-(2-oxobenzo[d]thiazol-3(2H)-yl)hexyl)piperazin-1-yl)pentyl)benzo[d]thiazol-2(3H)-one] | > 25 | significant anti-inflammatory and analgesic activity; also recorded: moderate activities compared to ketorolac | 93.01 ± 1.93 ×10^−2 mm | 91.57 ± 2.63 ×10^−2 mm | 109.24 ± 1.36 ×10^−2 mm | 127.34 ± 1.87 ×10^−2 mm | > 25 | > 25 | – | – |
| O=C(c1ccccc1)c1ccc2n1CCC2C(=O)O (stereo not shown) [Ketorolac, ketorolac tromethamine, reference compound] | – | – | 41.6 ± 2.02 ×10^−2 mm | 40.2 ± 2.82 ×10^−2 mm | 41.2 ± 2.06 ×10^−2 mm | 40.4 ± 1.52 ×10^−2 mm | – | – | – | – |
| O=c1sc2ccccc2n1CCCCCCN1CCN(CCCCCCn2c(=O)sc3ccccc32)CC1 [Compound 3j, 3,3′-(piperazine-1,4-diylbis(hexane-6,1-diyl))bis(benzo[d]thiaazol-2(3H)-one)] | > 25 | significant anti-inflammatory and analgesic activity; also recorded: moderate activities compared to ketorolac | 95.50 ± 1.02 ×10^−2 mm | 97.24 ± 2.35 ×10^−2 mm | 101.6 ± 1.68 ×10^−2 mm | 123.5 ± 1.13 ×10^−2 mm | > 25 | – | > 25 | – |
| O=c1sc2ccccc2n1CCCCCCN1CCN(CCCCn2c(=O)sc3ccccc32)CC1 [Compound 5r, 3-(6-(4-(4-(2-oxobenzo[d]thiazol-3(2H)-yl)butyl)piperazin-1-yl)hexyl)benzo[d]thiazol-2(3H)-one] | – | – | – | – | – | – | > 25 | – | > 25 | > 25 |
| O=c1oc2ccccc2n1CCCCCCN1CCN(CCCCCn2c(=O)oc3ccccc32)CC1 [Compound 5s, 3-(5-(4-(6-(2-oxobenzo[d]oxazol-3(2H)-yl)hexyl)piperazin-1-yl)pentyl)benzo[d]oxazol-2(3H)-one] | – | – | – | – | – | – | > 25 | > 25 | > 25 | > 25 |
| O=c1sc2ccccc2n1CCCCCN1CCN(CCCCCn2c(=O)sc3ccccc32)CC1 [Compound 3h, 3,3′-(piperazine-1,4-diylbis(pentane-5,1-diyl))bis(benzo[d]thiazol-2(3H)-one)] | – | – | – | – | – | – | > 25 | > 25 | > 25 | – |
| c1ccc2oc(SCCCCN3CCN(CCCCSc4nc5ccccc5o4)CC3)nc2c1 [Compound 8a, 1,4-bis(4-(benzo[d]oxazol-2-ylthio)butyl)piperazine] | – | – | – | – | – | – | – | – | > 25 | > 25 |
| O=c1sc2ccccc2n1CCCCCN1CCN(CCCCn2c(=O)sc3ccccc32)CC1 [Compound 5p, 3-(5-(4-(4-(2-oxobenzo[d]thiazol-3(2H)-yl)butyl)piperazin-1-yl)pentyl)benzo[d]thiazol-2(3H)-one] | – | – | – | – | – | – | > 25 | > 25 | > 25 | > 25 |
| O=c1sc2ccccc2n1CCCCCN1CCN(CCCn2c(=O)sc3ccccc32)CC1 [Compound 5l, 3-(3-(4-(5-(2-oxobenzo[d]thiazol-3(2H)-yl)pentyl)piperazin-1-yl)propyl)benzo[d]thiazol-2(3H)-one] | – | – | – | – | – | – | > 25 | > 25 | > 25 | > 25 |
